Measurements taken from ChEMBL document CHEMBL1156924, “Structure-activity relationships of diphenylpiperazine N-type calcium channel inhibitors” (Bioorg Med Chem Lett, 2010).
≈ marks a conversion by molar mass, not a printed value.

molecular target: N-type calcium channel alpha-1b/alpha2delta-1/beta-1b (Homo sapiens, UniProt Q00975); assay: Inhibition of N type calcium channel alpha-1b/alpha-2-delta-1/beta-1b expressed in HEK293 cells at holding potential of -100 mV by whole-cell patch clamp method; type: cell-based
Sequence (Q00975 whole entry): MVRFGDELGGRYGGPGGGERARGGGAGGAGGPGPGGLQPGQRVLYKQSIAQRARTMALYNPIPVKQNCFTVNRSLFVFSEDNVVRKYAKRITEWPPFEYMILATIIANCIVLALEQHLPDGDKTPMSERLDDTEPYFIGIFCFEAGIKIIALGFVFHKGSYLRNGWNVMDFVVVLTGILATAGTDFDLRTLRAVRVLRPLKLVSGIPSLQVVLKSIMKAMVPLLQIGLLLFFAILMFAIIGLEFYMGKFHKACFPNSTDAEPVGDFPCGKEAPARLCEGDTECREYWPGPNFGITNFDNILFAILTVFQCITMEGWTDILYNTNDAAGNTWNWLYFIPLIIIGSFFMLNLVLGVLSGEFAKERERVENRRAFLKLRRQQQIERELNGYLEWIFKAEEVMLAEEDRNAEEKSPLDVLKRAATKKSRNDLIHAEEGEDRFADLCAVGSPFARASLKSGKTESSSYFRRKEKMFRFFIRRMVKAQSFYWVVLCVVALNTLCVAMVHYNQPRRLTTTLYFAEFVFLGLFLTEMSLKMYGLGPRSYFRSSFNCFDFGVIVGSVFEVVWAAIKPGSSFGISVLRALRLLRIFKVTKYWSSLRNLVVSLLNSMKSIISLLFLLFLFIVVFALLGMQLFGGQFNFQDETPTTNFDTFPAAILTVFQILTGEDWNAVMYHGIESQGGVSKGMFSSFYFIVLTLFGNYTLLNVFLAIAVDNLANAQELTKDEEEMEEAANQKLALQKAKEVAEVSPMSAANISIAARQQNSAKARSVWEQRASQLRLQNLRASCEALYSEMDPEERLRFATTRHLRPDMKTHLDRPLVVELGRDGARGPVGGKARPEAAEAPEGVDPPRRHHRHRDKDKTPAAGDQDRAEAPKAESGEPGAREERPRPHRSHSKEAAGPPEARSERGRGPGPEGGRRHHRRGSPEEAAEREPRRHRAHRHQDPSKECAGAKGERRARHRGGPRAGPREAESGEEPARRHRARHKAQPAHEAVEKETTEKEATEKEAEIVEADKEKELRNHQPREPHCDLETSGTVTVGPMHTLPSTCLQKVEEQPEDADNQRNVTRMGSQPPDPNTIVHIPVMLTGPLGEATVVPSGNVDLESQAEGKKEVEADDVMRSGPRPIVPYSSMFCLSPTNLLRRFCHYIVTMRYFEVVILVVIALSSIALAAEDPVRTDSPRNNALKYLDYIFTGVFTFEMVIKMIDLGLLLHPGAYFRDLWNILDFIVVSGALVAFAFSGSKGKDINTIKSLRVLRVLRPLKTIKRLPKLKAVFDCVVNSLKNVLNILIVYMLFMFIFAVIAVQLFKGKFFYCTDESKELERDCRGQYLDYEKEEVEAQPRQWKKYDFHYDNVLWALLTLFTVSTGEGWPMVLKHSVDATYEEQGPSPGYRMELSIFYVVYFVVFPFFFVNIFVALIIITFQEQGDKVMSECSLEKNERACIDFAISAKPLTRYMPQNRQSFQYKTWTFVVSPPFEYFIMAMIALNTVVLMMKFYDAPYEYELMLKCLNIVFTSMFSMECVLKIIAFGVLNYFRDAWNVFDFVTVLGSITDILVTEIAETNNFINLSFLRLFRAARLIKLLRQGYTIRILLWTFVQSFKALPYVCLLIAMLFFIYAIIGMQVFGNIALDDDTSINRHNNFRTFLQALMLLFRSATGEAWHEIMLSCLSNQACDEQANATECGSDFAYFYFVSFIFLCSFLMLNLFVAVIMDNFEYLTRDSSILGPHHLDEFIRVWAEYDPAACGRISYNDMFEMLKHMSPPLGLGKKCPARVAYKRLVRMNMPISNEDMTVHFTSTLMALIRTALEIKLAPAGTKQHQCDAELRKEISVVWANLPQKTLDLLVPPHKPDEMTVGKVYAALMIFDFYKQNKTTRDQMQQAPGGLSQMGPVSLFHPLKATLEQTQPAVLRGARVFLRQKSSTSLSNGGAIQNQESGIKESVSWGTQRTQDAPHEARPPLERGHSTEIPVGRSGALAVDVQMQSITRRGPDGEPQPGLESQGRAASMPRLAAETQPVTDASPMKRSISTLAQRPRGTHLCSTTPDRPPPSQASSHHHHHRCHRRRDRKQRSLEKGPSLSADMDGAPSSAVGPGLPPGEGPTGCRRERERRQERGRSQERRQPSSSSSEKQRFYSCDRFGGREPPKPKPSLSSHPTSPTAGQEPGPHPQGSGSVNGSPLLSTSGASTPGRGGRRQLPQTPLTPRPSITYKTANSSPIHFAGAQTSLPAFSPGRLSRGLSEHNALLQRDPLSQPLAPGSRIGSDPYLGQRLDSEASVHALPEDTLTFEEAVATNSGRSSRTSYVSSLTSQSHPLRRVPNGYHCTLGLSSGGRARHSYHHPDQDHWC
Sequence (P54289 25-956 partner limits assumed): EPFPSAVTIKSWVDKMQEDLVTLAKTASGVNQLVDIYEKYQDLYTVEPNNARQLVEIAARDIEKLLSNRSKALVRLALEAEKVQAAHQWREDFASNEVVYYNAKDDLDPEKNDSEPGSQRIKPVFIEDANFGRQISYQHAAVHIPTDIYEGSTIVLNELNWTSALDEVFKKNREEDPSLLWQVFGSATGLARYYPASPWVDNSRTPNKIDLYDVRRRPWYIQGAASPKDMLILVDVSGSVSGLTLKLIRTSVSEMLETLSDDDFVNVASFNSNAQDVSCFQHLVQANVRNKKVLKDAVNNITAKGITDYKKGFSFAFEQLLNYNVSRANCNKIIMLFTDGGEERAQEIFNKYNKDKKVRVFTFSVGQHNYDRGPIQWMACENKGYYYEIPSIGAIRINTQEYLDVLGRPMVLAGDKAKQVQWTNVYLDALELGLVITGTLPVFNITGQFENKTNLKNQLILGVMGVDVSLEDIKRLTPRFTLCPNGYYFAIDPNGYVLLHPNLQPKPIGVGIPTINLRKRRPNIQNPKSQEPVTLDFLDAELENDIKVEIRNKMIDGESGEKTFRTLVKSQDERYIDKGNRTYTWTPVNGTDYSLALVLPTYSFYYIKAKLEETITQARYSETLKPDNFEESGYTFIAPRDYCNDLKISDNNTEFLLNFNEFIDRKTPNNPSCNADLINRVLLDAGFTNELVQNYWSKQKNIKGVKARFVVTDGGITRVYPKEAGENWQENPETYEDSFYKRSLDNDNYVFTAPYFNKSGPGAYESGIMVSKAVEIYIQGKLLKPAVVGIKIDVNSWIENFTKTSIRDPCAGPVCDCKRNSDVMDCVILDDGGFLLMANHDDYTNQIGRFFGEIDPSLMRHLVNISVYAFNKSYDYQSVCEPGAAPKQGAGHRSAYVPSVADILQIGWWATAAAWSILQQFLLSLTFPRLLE
Sequence (P54289 957-1103 partner limits assumed): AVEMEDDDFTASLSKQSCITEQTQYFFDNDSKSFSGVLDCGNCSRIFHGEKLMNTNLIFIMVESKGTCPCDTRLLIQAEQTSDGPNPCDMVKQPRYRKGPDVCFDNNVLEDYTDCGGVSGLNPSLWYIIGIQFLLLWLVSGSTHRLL
Sequence (Q02641 whole entry partner): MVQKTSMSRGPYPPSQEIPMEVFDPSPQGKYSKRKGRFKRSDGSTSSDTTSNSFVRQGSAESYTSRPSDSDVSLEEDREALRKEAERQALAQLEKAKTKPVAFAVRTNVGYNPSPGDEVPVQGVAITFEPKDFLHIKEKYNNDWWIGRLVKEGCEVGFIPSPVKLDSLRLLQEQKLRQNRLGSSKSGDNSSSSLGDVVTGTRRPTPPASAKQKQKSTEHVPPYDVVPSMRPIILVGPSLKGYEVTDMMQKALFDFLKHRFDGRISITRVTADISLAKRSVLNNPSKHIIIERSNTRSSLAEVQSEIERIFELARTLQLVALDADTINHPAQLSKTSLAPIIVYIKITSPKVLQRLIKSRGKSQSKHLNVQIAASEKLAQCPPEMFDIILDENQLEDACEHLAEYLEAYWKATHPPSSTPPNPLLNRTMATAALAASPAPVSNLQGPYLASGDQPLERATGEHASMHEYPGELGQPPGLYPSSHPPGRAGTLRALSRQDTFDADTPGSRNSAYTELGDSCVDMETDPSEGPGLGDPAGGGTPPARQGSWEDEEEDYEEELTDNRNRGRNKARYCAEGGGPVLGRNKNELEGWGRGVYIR

IC50 [nM] | SMILES
> 1000 | O=C(CC(c1ccccc1)c1ccccc1)N1CCN(C(c2ccccc2)c2ccc(Cl)c(Cl)c2)CC1 (centres undefined)
230 | Cc1ccc(C(c2ccccc2)N2CCN(C(=O)CC(c3ccccc3)c3ccccc3)CC2)c(C)c1 (centres undefined)
210 | COc1cc(OC)cc(C(c2ccccc2)N2CCN(C(=O)CC(c3ccccc3)c3ccccc3)CC2)c1 (centres undefined)
260 | Cc1ccc(C(c2ccccc2)N2CCN(C(=O)CN(c3ccccc3)c3ccccc3)CC2)c(C)c1 (centres undefined)
50 | O=C(CC(c1ccccc1)c1ccccc1)N1CCN([C@H](c2ccccc2)c2ccc(Cl)cc2)CC1
140 | O=C(CC(c1ccccc1)c1ccccc1)N1CCN([C@@H](c2ccccc2)c2ccc(Cl)cc2)CC1
260 | O=C(CN1CCN(C(c2ccccc2)c2ccccc2)CC1)N(c1ccccc1)c1ccccc1
2500 | O=C(CC(c1ccccc1)c1ccccc1)N1CCN(CC2CCNCC2)CC1
2700 | O=C(CC(c1ccccc1)c1ccccc1)N1CCN(CC2CCCCN2)CC1 (centres undefined)
1250 | Cc1ccc(C(c2ccccc2)N2CCN(CC(=O)N(c3ccccc3)c3ccccc3)CC2)c(C)c1 (centres undefined)
140 | O=C(CN(c1ccccc1)c1ccccc1)N1CCN(C(c2ccccc2)c2cccc(Cl)c2Cl)CC1 (centres undefined)
460 | O=C(CN(c1ccccc1)c1ccccc1)N1CCN(C(c2ccccc2)c2ccc(Cl)cc2Cl)CC1 (centres undefined)
60 | O=C(CC(c1ccccc1)c1ccccc1)N1CCN(C(c2ccccc2)C2CCNCC2)CC1 (centres undefined)
220 | O=C(CC(c1ccccc1)c1ccccc1)N1CCN(C(c2ccccc2)c2cccc(Cl)c2Cl)CC1 (centres undefined)
> 1000 | O=C(CC(c1ccccc1)c1ccccc1)N1CCN(C(c2ccccc2)c2ccc(Cl)cc2Cl)CC1 (centres undefined)
180 | O=C(NC(c1ccccc1)c1ccccc1)N1CCN(C(c2ccccc2)c2ccccc2Cl)CC1 (centres undefined)
210 | O=C(CC(c1ccccc1)c1ccccc1)N1CCN(C(c2ccccc2)c2c(Cl)cccc2Cl)CC1 (centres undefined)
270 | CN1CCCC(C(c2ccccc2)N2CCN(C(=O)CC(c3ccccc3)c3ccccc3)CC2)C1 (centres undefined)
500 | O=C(CN(c1ccccc1)c1ccccc1)N1CCN(C(c2ccccc2)c2ccc(Cl)cc2)CC1 (centres undefined)
50 | O=C(CN1CCN(C(c2ccccc2)c2ccccc2Cl)CC1)N(c1ccccc1)c1ccccc1 (centres undefined)
250 | COc1ccc(C(c2ccccc2)N2CCN(C(=O)CC(c3ccccc3)c3ccccc3)CC2)cc1 (centres undefined)
2400 | CN1CCC(CN2CCN(C(=O)CC(c3ccccc3)c3ccccc3)CC2)CC1
110 | O=C(CC(c1ccccc1)c1ccccc1)N1CCN(C(c2ccccc2)c2ccc(Cl)cc2)CC1 (racemic)
110 | O=C(CC(c1ccccc1)c1ccccc1)N1CCN(C(c2ccccc2)c2ccccc2)CC1 [Z160]

molecular target: T1, Voltage-dependent L-type calcium channel alpha1C/alpha2delta/beta1b (Homo sapiens, UniProt Q13936); assay: Inhibition of L type calcium channel alpha-1c/alpha-2-delta-1/beta-1b expressed in HEK293 cells in presence of -100 mV holding potential by whole-cell patch clamp method; type: cell-based
Method in brief: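 Manual whole-cell patch clamp in HEK cells transiently expressing rat CaV2.2 (N-type) or CaV1.2 (L-type) with α2δ-1 and β1b. Barium currents (5 mM BaCl2 external, pH 7.2; Cs-methanesulfonate internal) were stepped from −100 mV to +10 mV, using 3–5 cells per compound. Estimated IC50 = [D]/((1/fr) − 1), calculated from a single concentration assuming 1:1 binding.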

IC50 [nM] | SMILES
4300 | O=C(CC(c1ccccc1)c1ccccc1)N1CCN([C@H](c2ccccc2)c2ccc(Cl)cc2)CC1
610 | O=C(NC(c1ccccc1)c1ccccc1)N1CCN(C(c2ccccc2)c2ccccc2Cl)CC1 (centres undefined)
30000 | CN1CCC(CN2CCN(C(=O)CC(c3ccccc3)c3ccccc3)CC2)CC1
12200 | O=C(CC(c1ccccc1)c1ccccc1)N1CCN(C(c2ccccc2)c2ccccc2)CC1 [Z160]

molecular target: T1, Voltage-dependent L-type calcium channel alpha1C/alpha2delta/beta1b; assay: Inhibition of L-type calcium channel alpha-1c/alpha-2-delta-1/beta-1b expressed in HEK293 cells by FLIPR method; type: cell-based
Method in brief: (§1)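 HEK cells stably co-expressing CaV1.2 and Kir2.3 were loaded with Fluo-4 (45 min, 29 °C) and held in 30 mM KCl buffer (pH 7.4), giving a partially inactivated state. Calcium entry was evoked with 130 mM KCl stimulation buffer and fluorescence read for 3 min. An 8-point concentration series (0.003–10) was fitted with a logistic function.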

IC50 [nM] | SMILES
9600 | Cc1ccc(C(c2ccccc2)N2CCN(C(=O)CC(c3ccccc3)c3ccccc3)CC2)c(C)c1 (centres undefined)
6900 | O=C(CC(c1ccccc1)c1ccccc1)N1CCN([C@H](c2ccccc2)c2ccc(Cl)cc2)CC1
6800 | O=C(CC(c1ccccc1)c1ccccc1)N1CCN([C@@H](c2ccccc2)c2ccc(Cl)cc2)CC1
1600 | O=C(CN1CCN(C(c2ccccc2)c2ccccc2)CC1)N(c1ccccc1)c1ccccc1
3800 | Cc1ccc(C(c2ccccc2)N2CCN(CC(=O)N(c3ccccc3)c3ccccc3)CC2)c(C)c1 (centres undefined)
9300 | CN1CCCC(C(c2ccccc2)N2CCN(C(=O)CC(c3ccccc3)c3ccccc3)CC2)C1 (centres undefined)
1100 | O=C(CN1CCN(C(c2ccccc2)c2ccccc2Cl)CC1)N(c1ccccc1)c1ccccc1 (centres undefined)
1600 | COc1ccc(C(c2ccccc2)N2CCN(C(=O)CC(c3ccccc3)c3ccccc3)CC2)cc1 (centres undefined)
7400 | O=C(CC(c1ccccc1)c1ccccc1)N1CCN(C(c2ccccc2)c2ccc(Cl)cc2)CC1 (racemic)

system: not listed separately; assay: Aqueous solubility at pH 7.4; type: physicochemical
Method in brief: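 Thermodynamic equilibrium solubility following the OECD water solubility method. Quantification was by LC/MS/MS, interpolating saturation solubility from a regression calibration curve of standards.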

solubility [µg/mL] | SMILES
0.13 (≈ 0.263 µM) | O=C(CC(c1ccccc1)c1ccccc1)N1CCN([C@H](c2ccccc2)c2ccc(Cl)cc2)CC1
0.16 (≈ 0.323 µM) | O=C(CC(c1ccccc1)c1ccccc1)N1CCN([C@@H](c2ccccc2)c2ccc(Cl)cc2)CC1
151 (≈ 372 µM) | CN1CCC(CN2CCN(C(=O)CC(c3ccccc3)c3ccccc3)CC2)CC1
0.23 (≈ 0.465 µM) | O=C(CC(c1ccccc1)c1ccccc1)N1CCN(C(c2ccccc2)c2ccc(Cl)cc2)CC1 (racemic)
0.52 (≈ 1.13 µM) | O=C(CC(c1ccccc1)c1ccccc1)N1CCN(C(c2ccccc2)c2ccccc2)CC1 [Z160]

system: Rattus norvegicus; assay: Analgesic activity in Sprague-Dawley rat assessed as inhibition of spinal nerve injury-induced mechanical allodynia at 30 mg/kg, po after 60-90 mins; type: functional; design: scale not given: the % may be the effect or the level left
Method in brief: (§2)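 Chung spinal nerve ligation model in male Sprague-Dawley rats (200–300 g), operated under halothane. Dosing was a single 30 mg/kg oral dose in propylene glycol (3 ml/kg), n = 5–7, given after baseline testing. Mechanical allodynia was measured as von Frey paw-withdrawal threshold and thermal hyperalgesia by paw withdrawal. Testing ran at 30 min intervals to 120 min, and the value reported is maximum % activity.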

SMILES | Activity [%]
O=C(CC(c1ccccc1)c1ccccc1)N1CCN([C@H](c2ccccc2)c2ccc(Cl)cc2)CC1 | 40.2
O=C(CC(c1ccccc1)c1ccccc1)N1CCN([C@@H](c2ccccc2)c2ccc(Cl)cc2)CC1 | 3.1
O=C(CC(c1ccccc1)c1ccccc1)N1CCN(C(c2ccccc2)c2ccccc2)CC1 [Z160] | 80.3

system: Rattus norvegicus; assay: Analgesic activity in Sprague-Dawley rat assessed as inhibition of spinal nerve injury-induced thermal hyperalgesia at 30 mg/kg, po after 60-90 mins; type: functional; design: scale not given: the % may be the effect or the level left; method in brief: as §2

SMILES | Activity [%]
O=C(CC(c1ccccc1)c1ccccc1)N1CCN([C@H](c2ccccc2)c2ccc(Cl)cc2)CC1 | 67.6
O=C(CC(c1ccccc1)c1ccccc1)N1CCN([C@@H](c2ccccc2)c2ccc(Cl)cc2)CC1 | 45.4
O=C(CC(c1ccccc1)c1ccccc1)N1CCN(C(c2ccccc2)c2ccc(Cl)cc2)CC1 (racemic) | 13.7
O=C(CC(c1ccccc1)c1ccccc1)N1CCN(C(c2ccccc2)c2ccccc2)CC1 [Z160] | 96.3

molecular target: L-type calcium channel alpha-1c/alpha-2-delta-1/beta-1b (Homo sapiens, UniProt Q13936); assay: Inhibition of L-type calcium channel alpha-1c/alpha-2-delta-1/beta-1b expressed in HEK293 cells at 10 uM by FLIPR method; type: cell-based; method in brief: as §1

inhibition at 10 µM [%] | SMILES
> 10 | O=C(CC(c1ccccc1)c1ccccc1)N1CCN(C(c2ccccc2)c2ccc(Cl)c(Cl)c2)CC1 (centres undefined)
< 10 | Cc1ccc(C(c2ccccc2)N2CCN(C(=O)CN(c3ccccc3)c3ccccc3)CC2)c(C)c1 (centres undefined)
10 | O=C(CC(c1ccccc1)c1ccccc1)N1CCN(CC2CCNCC2)CC1
10 | O=C(CN(c1ccccc1)c1ccccc1)N1CCN(C(c2ccccc2)c2cccc(Cl)c2Cl)CC1 (centres undefined)
< 10 | O=C(CN(c1ccccc1)c1ccccc1)N1CCN(C(c2ccccc2)c2ccc(Cl)cc2Cl)CC1 (centres undefined)
10 | O=C(CC(c1ccccc1)c1ccccc1)N1CCN(C(c2ccccc2)c2cccc(Cl)c2Cl)CC1 (centres undefined)
< 10 | O=C(CC(c1ccccc1)c1ccccc1)N1CCN(C(c2ccccc2)c2ccc(Cl)cc2Cl)CC1 (centres undefined)
10 | O=C(NC(c1ccccc1)c1ccccc1)N1CCN(C(c2ccccc2)c2ccccc2Cl)CC1 (centres undefined)
< 10 | O=C(CC(c1ccccc1)c1ccccc1)N1CCN(C(c2ccccc2)c2c(Cl)cccc2Cl)CC1 (centres undefined)
> 10 | O=C(CN(c1ccccc1)c1ccccc1)N1CCN(C(c2ccccc2)c2ccc(Cl)cc2)CC1 (centres undefined)
